From article PMC11094776 (Protein Science : A Publication of the Protein Society, 2024)
Non-standard residues stand in square brackets, D forms with d. Residues, ends and D or L forms follow the SMILES beside them. No end group written: not given here. *: point of attachment. FITC = O=C1OC2(c3ccc(O)cc3Oc3cc(O)ccc32)c2ccc(NC(=S)*)cc21; βAla = NCCC(=O)O

Legend:
[1] = molecular target: AF4 (761–770 aa) derived fluorescent labeled peptide (UniProt P51825); test: fluorescence polarisation
[2] = molecular target: DOT1L (879–888 aa) derived fluorescent labeled peptide; test: fluorescence polarisation
[3] = tested on: AF9 AHD; conditions: cited from earlier work; for interaction sites within the DOT1L sequence: ref Kuntimaddi et al., 2015
[4] = molecular target: T1, MBP‐RITK‐AF9 AHD (Homo sapiens, UniProt P42568); test: Fluorescence polarization direct binding, MBP-RITK-AF9 AHD
T1 sequence (P42568 500-568): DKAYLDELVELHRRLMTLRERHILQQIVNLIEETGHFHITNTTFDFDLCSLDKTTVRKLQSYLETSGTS
Outline: (§1)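 Fusion protein expressed at 18°C in Rosetta (DE3) cells in TB medium. Cells were lysed by sonication in 50 mM Tris 7.4, 150 mM NaCl, 10% glycerol, 20 mM imidazole, 3 mM TCEP. Protein was captured on Ni-NTA, eluted with a 50–250 mM imidazole gradient, TEV-treated overnight (1:100 w/w), then run on Superdex 200 SEC. Stored at −80°C in 25 mM Tris 7.4, 150 mM NaCl, 1 mM TCEP.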

[5] = molecular target: MBP‐AAAA‐AF9 AHD Q336C/K501C (Homo sapiens, UniProt P42568, Q361C); test: Fluorescence polarization direct binding, MBP-AAAA-AF9 AHD Q336C/K501C
Outline: as §1

[6] = molecular target: T2, MBP‐GS‐AF9 AHD (Homo sapiens, UniProt P42568); test: Fluorescence polarization direct binding, MBP-GS-AF9 AHD
T2 sequence (P42568 500-568): T1 sequence (P42568 500-568)
Outline: as §1

[7] = molecular target: MBP‐AAA‐AF9 AHD Q336C/A502C (Homo sapiens, UniProt P42568, A502C/Q361C); test: Fluorescence polarization direct binding, MBP-AAA-AF9 AHD Q336C/A502C
Outline: as §1

[8] = molecular target: T3, MBP‐AAA‐AF9 AHD (Homo sapiens, UniProt P42568); test: Fluorescence polarization direct binding, MBP-AAA-AF9 AHD
T3 sequence (P42568 500-568): T1 sequence (P42568 500-568)

[9] = molecular target: T4, MBP‐AAAA‐AF9 AHD (Homo sapiens, UniProt P42568); test: Fluorescence polarization direct binding, MBP-AAAA-AF9 AHD
T4 sequence (P42568 500-568): T1 sequence (P42568 500-568)

[10] = tested on: ENL AHD; conditions: ref Kabra & Bushweller, 2022; cited from earlier work

MBP‐AAAA‐AF9 AHD Q336C/K501C (from UniProt P42568 500-568) (domain or fragment)
Kd [1]: 1.26 nM
Kd [2]: 10.7 nM

MBP‐RITK‐AF9 AHD (from UniProt P42568 500-568) (domain or fragment)
Kd [1]: 1.31 nM
Kd [2]: 7.86 nM

LPISIPLSTV [LPISIPLSTV (865–874)]
binding site for the AHD ([3]; mapped 10-amino acid DOT1L peptide, ref Grigsby et al., 2021, Shen et al., 2013): binding site for the AHD

CC[C@H](C)[C@H](NC(=O)[C@H](CCCCN)NC(=O)[C@@H](NC(=O)[C@H](CCSC)NC(=O)[C@H](CC(C)C)NC(=O)CCNC(=O)CCNC(=O)[C@H](CCCCNC(=S)Nc1ccc2c(c1)C(=O)OC21c2ccc(O)cc2Oc2cc(O)ccc21)NC(C)=O)C(C)C)C(=O)N[C@H](C(=O)N[C@@H](CC(C)C)C(=O)N[C@@H](CC(=O)O)C(=O)N[C@@H](CC(C)C)C(=O)N[C@@H](CC(C)C)C(N)=O)[C@@H](C)O [AF4 (761–770 aa)] (Ac-K(FITC)[βAla][βAla]LMVKITLDLL-NH2)
Kd [4]: 1.31 ± 0.05 nM
Kd [5]: 1.26 ± 0.11 nM
Kd [6]: 3.7 ± 0.94 nM
Kd [7]: 3.49 ± 0.18 nM

MBP‐AAA‐AF9 AHD (from UniProt P42568 500-568) (domain or fragment)
Kd [2]: 8.79 nM

AF4 peptide: AF4 peptide of prior reports (LMVKITLDLL; also: fluorescent label, dye and position not given here)
affinity for AF9 AHD relative to DOT1L peptide ([3]; prior reports, ref Kabra & Bushweller, 2022, Shen et al., 2013): higher affinity

MBP‐AAAA‐AF9 AHD (from UniProt P42568 500-568) (domain or fragment)
Kd [2]: 15.6 nM

MBP‐AAA‐AF9 AHD Q336C/A502C (from UniProt P42568 500-568) (domain or fragment)
Kd [2]: 20.9 nM

LELQISIVEL [LELQISIVEL (638–647)]
interaction sites within the DOT1L sequence [3]: interaction sites

CC[C@H](C)[C@H](NC(=O)[C@H](CO)NC(=O)[C@@H](NC(=O)[C@@H]1CCCN1C(=O)[C@H](CC(C)C)NC(=O)CCNC(=O)CCNC(=O)[C@H](CCCCNC(=S)Nc1ccc2c(c1)C(=O)OC21c2ccc(O)cc2Oc2cc(O)ccc21)NC(C)=O)C(C)C)C(=O)N1CCC[C@H]1C(=O)N[C@@H](CC(C)C)C(=O)N[C@@H](C)C(=O)N[C@@H](CO)C(=O)N[C@H](C(N)=O)C(C)C [DOT1L (879–888 aa)] (Ac-K(FITC)[βAla][βAla]LPVSIPLASV-NH2)
Kd [4]: 7.86 ± 0.76 nM
Kd [5]: 10.7 ± 2.84 nM
Kd [8]: 8.79 ± 0.41 nM
Kd [9]: 15.6 ± 1.93 nM
Kd [6]: 17.9 ± 3.49 nM
Kd [7]: 20.9 ± 2.59 nM

MBP‐GS‐AF9 AHD (from UniProt P42568 500-568) (domain or fragment)
Kd [2]: 17.9 nM

LPVSIPLASV [LPVSIPLASV (879–888)]
interaction sites within the DOT1L sequence [3]: interaction sites

BCOR peptide (1176–1228): longer BCOR peptide (1176–1228) (TNSSSNHLEDPHYSELTNLKVCIELTGLHPKKQRHLLHLRERWEQQVSAADGK; UniProt Q6W2J9 1176-1228, looked up, fragment)
binding affinity compared with short peptide (1176–1207) ([3]; AF9 AHD, ref Kabra & Bushweller, 2022): higher binding affinity
binding affinity compared with short peptide (1176–1207) [10]: higher binding affinity
